Results on nine compounds are retold here after ChEMBL document CHEMBL4387722.

Data set [1] addresses T1, Phosphotyrosine protein phosphatase (Mycobacterium tuberculosis, UniProt A0A045ISB3).
T1 sequence (A0A045ISB3 whole entry): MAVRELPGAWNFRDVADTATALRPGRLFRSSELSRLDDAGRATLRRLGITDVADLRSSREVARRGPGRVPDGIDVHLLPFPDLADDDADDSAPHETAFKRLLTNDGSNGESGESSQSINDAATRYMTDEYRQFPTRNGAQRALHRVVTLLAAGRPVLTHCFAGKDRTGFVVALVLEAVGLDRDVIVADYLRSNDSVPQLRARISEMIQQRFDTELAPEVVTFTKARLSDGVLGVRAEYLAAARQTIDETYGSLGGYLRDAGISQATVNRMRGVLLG
As to the kind of experiment: Inhibition of Mycobacterium tuberculosis His-tagged PtpB expressed in Escherichia coli Rosetta 2 (DE3) using pNPP as substrate after 30 mins by spectrophotometric method.

Data set [2] concerns the target T2, Tyrosine-protein phosphatase non-receptor type 1 (Homo sapiens, UniProt P18031).
T2 sequence (P18031 whole entry): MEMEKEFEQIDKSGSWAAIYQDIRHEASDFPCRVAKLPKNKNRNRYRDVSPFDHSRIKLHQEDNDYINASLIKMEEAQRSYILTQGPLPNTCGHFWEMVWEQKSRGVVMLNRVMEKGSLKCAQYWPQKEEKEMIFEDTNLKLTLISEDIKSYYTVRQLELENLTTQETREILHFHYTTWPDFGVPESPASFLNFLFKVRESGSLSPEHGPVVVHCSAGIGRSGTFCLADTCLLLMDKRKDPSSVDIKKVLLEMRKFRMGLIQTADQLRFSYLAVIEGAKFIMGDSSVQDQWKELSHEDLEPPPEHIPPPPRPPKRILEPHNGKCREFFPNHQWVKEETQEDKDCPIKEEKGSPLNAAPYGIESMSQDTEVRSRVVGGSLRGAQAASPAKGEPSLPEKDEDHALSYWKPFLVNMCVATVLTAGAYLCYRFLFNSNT
The experiment in a line: Inhibition of human PTPN1 expressed in Escherichia coli Rosetta 2 (DE3) using pNPP as substrate after 45 mins by spectrophotometric method.

In data set [3] the target is T3, Tyrosine-protein phosphatase non-receptor type 2 (Homo sapiens, UniProt P17706).
T3 sequence (P17706 whole entry): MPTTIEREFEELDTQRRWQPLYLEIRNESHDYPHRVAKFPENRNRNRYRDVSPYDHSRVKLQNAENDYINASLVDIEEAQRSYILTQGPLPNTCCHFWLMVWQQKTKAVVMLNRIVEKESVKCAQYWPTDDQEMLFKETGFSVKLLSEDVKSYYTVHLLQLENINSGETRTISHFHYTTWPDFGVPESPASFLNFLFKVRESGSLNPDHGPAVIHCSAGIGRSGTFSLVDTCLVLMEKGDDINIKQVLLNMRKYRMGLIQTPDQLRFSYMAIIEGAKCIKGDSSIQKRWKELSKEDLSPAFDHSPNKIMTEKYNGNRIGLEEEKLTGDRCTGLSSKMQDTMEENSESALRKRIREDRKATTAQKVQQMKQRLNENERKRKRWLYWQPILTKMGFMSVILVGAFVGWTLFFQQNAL
As to the kind of experiment: Inhibition of human PTPN2 expressed in Escherichia coli Rosetta 2 (DE3) using pNPP as substrate after 45 mins by spectrophotometric method.

The target of data set [4] is T4, Tyrosine-protein phosphatase non-receptor type 5 (Homo sapiens, UniProt P54829).
T4 sequence (P54829 whole entry): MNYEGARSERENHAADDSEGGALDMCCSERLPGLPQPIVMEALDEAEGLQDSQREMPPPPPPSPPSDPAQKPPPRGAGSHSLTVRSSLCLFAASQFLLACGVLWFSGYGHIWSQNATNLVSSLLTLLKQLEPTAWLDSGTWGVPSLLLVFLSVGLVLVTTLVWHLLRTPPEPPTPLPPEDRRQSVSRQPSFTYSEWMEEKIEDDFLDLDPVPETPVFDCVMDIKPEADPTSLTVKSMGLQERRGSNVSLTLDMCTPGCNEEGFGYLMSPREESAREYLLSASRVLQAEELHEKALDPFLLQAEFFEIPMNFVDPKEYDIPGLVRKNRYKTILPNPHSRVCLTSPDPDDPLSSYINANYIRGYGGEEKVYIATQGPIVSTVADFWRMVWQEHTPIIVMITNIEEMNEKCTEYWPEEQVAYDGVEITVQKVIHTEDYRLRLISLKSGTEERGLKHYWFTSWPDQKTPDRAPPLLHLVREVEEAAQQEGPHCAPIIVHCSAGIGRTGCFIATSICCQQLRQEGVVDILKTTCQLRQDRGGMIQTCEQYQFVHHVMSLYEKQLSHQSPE
The experiment in a line: Inhibition of human PTPN5 expressed in Escherichia coli Rosetta 2 (DE3) using pNPP as substrate after 45 mins by spectrophotometric method.

Data set [5] deals with Mycobacterium tuberculosis. The experiment in a line: Antitubercular activity against Mycobacterium tuberculosis H37Rv after 5 days at 200 uM relative to control. The format is functional. Particulars: 120 h. The procedure, abridged: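 M. tuberculosis grown in liquid culture with compound at a fixed 200 μM for 5 days. Growth inhibition expressed as percent of control.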

Data set [6] has as its system Mycobacterium tuberculosis. The experiment in a line: Antitubercular activity against Mycobacterium tuberculosis H37Rv after 5 days. The format is functional, organism-based. Particulars: 120 h.
Data set [7] in a line: Inhibition of refolded rhodanese (unknown origin) preincubated with Escherichia coli GroEL/GroES for 60 mins by measuring rhodanese enzyme activity followed by compound addition by Fe(SCN)3 dye based spectrometric analysis. More on the design: species or system Homo sapiens.
Data set [8] concerns the target T5, Malate dehydrogenase, mitochondrial (Sus scrofa, UniProt P00346).
T5 sequence (P00346 whole entry): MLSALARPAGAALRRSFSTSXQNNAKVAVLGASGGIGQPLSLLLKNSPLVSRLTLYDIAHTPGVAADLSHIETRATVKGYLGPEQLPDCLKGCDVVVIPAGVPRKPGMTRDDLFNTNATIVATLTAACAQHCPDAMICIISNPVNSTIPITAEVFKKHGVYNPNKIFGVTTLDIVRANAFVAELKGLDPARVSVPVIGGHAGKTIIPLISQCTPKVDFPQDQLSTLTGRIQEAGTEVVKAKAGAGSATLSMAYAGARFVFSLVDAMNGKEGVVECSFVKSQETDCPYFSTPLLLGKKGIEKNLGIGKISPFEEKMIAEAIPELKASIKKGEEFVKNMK
The experiment in a line: Inhibition of refolded pig heart mitochondrial MDH preincubated with Escherichia coli GroEL/GroES for 45 mins using sodium mesoxalate as substrate followed by compound addition and measured after 20 to 30 mins by spectrometric analysis.

The target in a further data set is HSP60/HSP10 (Homo sapiens, UniProt P10809). As to the kind of experiment: Inhibition of human HSP60 expressed in Escherichia coli Rosetta 2(DE3)/human HSP10 expressed in Escherichia coli Rosetta 2(DE3) pLysS cells assessed as reduction in HSP60/HSP10-mediated denatured pig heart mitochondrial MDH refolding by measuring MDH enzyme activity using sodium mesoxalate as substrate after 40 to 60 mins by spectrometric analysis.
HSP60/HSP10, sequence (P10809 whole entry): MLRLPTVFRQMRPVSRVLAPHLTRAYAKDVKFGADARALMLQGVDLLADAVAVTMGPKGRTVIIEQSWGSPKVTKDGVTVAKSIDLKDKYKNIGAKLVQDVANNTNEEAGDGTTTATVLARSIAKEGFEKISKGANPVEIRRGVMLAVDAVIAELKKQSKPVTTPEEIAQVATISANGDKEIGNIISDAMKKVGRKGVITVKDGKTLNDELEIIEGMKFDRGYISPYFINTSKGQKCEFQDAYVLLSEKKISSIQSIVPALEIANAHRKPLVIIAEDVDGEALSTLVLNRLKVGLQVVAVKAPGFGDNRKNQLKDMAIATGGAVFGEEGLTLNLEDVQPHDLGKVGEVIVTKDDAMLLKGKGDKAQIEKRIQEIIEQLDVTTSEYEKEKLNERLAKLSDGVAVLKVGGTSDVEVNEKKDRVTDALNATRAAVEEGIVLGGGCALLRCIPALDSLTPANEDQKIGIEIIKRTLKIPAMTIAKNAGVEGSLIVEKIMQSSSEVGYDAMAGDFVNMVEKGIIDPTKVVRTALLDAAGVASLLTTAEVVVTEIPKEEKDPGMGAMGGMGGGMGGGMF
HSP60/HSP10, sequence (P61604 whole entry, further chain): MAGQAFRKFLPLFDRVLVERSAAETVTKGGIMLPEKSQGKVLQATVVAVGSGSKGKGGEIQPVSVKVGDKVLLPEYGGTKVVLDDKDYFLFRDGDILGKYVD

A short description of data set [9]: Cytotoxicity against human THLE3 cells assessed as reduction in cell viability after 48 hrs by Alamar blue assay. The format is cell-based. In outline: (§1)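 Alamar Blue viability read-out. Human liver (THLE-3) and kidney (HEK 293) cells incubated with compound for 48 h. Tested in dose-response to derive CC50.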
A short description of data set [10]: Cytotoxicity against human HEK293 cells assessed as reduction in cell viability after 48 hrs by Alamar blue assay. The format is cell-based. In outline: as §1

For `O=S(=O)(Nc1ccc(-c2nc3ccccc3o2)cc1)c1cccc(O)c1`, the IC50 in data set [1] was 79 µM; in data set [2], more than 100 µM; in data set [3], more than 100 µM; in [4], 84 µM; in data set [7] it was more than 100 µM; in data set [8], more than 63 µM. In addition, on HSP60/HSP10, the IC50 stood at 62 µM. In [5], this compound came in with an inhibition at 200 µM of 61%. In addition, in data set [6], the concentration giving a half-maximal response (EC50) amounted to 189 µM. The figures for the CC50 at 48 h in [9] and in data set [10] were 97 µM and more than 100 µM, respectively.

For the compound `COc1ccc(S(=O)(=O)Nc2ccc(-c3nc4ccccc4o3)cc2)cc1`, the IC50 in data set [1] was 61 µM; in [2] it was 42 µM; in [3] it was 53 µM; in data set [4] it was 45 µM; in data set [7] it was more than 100 µM; in [8], more than 63 µM. The IC50 on HSP60/HSP10 was more than 100 µM. The compound further gave an inhibition at 200 µM in [5] of 72%. Moreover, in [6], it took 179 µM to reach a half-maximal effect (EC50). Further, the results for the CC50 at 48 h in data set [9] and in [10] were 86 µM and more than 100 µM, respectively.

With `COc1ccc(S(=O)(=O)Nc2ccc3oc(-c4ccccc4)nc3c2)cc1`, the IC50 in data set [1] is 73 µM; in data set [2] it was 46 µM; in [3], 50 µM; in data set [4] it was 37 µM; in data set [7], more than 100 µM; in [8], more than 63 µM. Further, the IC50 on HSP60/HSP10 is more than 100 µM. In [5], this compound showed an inhibition at 200 µM of 75%. The same compound had an EC50 in [6] of 167 µM. For the same compound, the CC50 at 48 h was 53 µM in data set [9] and 91 µM in data set [10].

As for `CS(=O)(=O)Nc1ccc(-c2nc3cc(NS(C)(=O)=O)ccc3o2)cc1`, the half-maximal inhibitory concentration (IC50) in data set [1], in data set [2], in data set [3] and in [4] was more than 100 µM each time. Also, the inhibition at 200 µM in data set [5] is 62%. This compound had an EC50 in data set [6] of more than 200 µM.

For the compound `O=S(=O)(Nc1ccc(-c2nc3cc(NS(=O)(=O)c4cccc5nonc45)ccc3o2)cc1)c1cccc2nonc12`, the IC50 in data set [1] worked out at 8.8 µM; in data set [2] it was 34 µM; in data set [3] it was 58 µM; in data set [4], 40 µM. The compound also came in with an inhibition at 200 µM in data set [5] of 76%. In data set [6], this compound had an EC50 of more than 200 µM.

For `O=S(=O)(Nc1ccc(-c2nc3cc(NS(=O)(=O)c4cccc(F)c4)ccc3o2)cc1)c1cccc(F)c1`, the IC50 in [1] is 13 µM; in [2], 36 µM; in data set [3], 32 µM; in data set [4], 31 µM. In addition, the inhibition at 200 µM in data set [5] is 48%. Moreover, the EC50 in data set [6] was more than 200 µM.

`Cc1cccc(S(=O)(=O)Nc2ccc3oc(-c4ccccc4)nc3c2)c1`: the IC50 in [1] was 63 µM; in [2], 53 µM; in [3], 57 µM; in [4], 39 µM; in data set [7] it was more than 100 µM; in [8], more than 63 µM. Moreover, on HSP60/HSP10, the 50% inhibitory concentration (IC50) was more than 100 µM. In [5], this compound displayed an inhibition at 200 µM of 82%. The same compound came in with an EC50 in data set [6] of 161 µM. The figures for the CC50 at 48 h in data set [9] and in [10] were 38 µM and 69 µM, respectively.

As for `CS(=O)(=O)Nc1ccc2oc(-c3ccc(NS(=O)(=O)c4ccc(Cl)s4)cc3)nc2c1`, the IC50 in data set [1] was 46 µM; in data set [2], 73 µM; in [3], more than 100 µM; in data set [4], more than 100 µM. In [5], the inhibition at 200 µM came to 85%. This compound had an EC50 in [6] of 104 µM.

As for `N#Cc1ccccc1S(=O)(=O)Nc1ccc(-c2nc3cc(NS(=O)(=O)c4ccccc4C#N)ccc3o2)cc1`, the IC50 in data set [1] is 18 µM; in [2], 56 µM; in data set [3], 69 µM; in data set [4], 47 µM. Moreover, 200 µM produced 85% inhibition in [5]. This compound registered an EC50 in data set [6] of 113 µM.
